ChEMBL document CHEMBL4622840, “Microbial transformation of glycyrrhetinic acid derivatives by Bacillus subtilis ATCC 6633 and Bacillus megaterium CGMCC 1.1741” (Bioorg Med Chem, 2020)

Columns and labels:
[1] = Cytotoxicity against mouse RAW264.7 cells assessed as cell viability; format: cell-based; set-up: concentration or dose not given beside the values; settings: read-out: Activity
RAW264.7 = experiment: Antiinflammatory activity in mouse RAW264.7 cells assessed as inhibition of NO production preincubated for 1 hr followed by LPS stimulation measured after 24 hrs by Griess reagent based assay; format: functional, cell-based
In short: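 RAW 264.7 macrophages kept at 37 °C under 5% CO2. Cells were exposed to compound for 1 h, then stimulated with LPS at 1.0 μg/mL. After 24 h, nitrite/NO in the medium was read with Griess reagent.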

[2] = Mus musculus, RAW264.7, read-out: IC50

SMILES | viability [1] [%] | IC50 (RAW264.7; [2]) [µM] | IC50 (RAW264.7; raw264.7)
CC1(C)[C@@H](O)CC[C@]2(C)[C@H]3CC=C4[C@@H]5C[C@@](C)(CO)CC[C@]5(C)C[C@H](O)[C@@]4(CO)[C@]3(C)[C@@H](O)C[C@@H]12 | 107 | 0.07 | 
CC1(C)CC[C@]2(C(=O)O[C@@H]3O[C@H](CO)[C@@H](O)[C@H](O)[C@H]3O)CC[C@]3(C)C(=CC(=O)[C@@H]4[C@@]5(C)CC[C@H](O)C(C)(C)[C@@H]5CC[C@]43C)[C@@H]2C1 | 82.7 | 11.1 | 
CC1(C)[C@@H](O)CC[C@]2(C)C3[C@H](O)C=C4[C@@H]5C[C@@](C)(CO)CC[C@]5(C)CC[C@@]4(C=O)[C@]3(C)[C@@H](O)C[C@@H]12 (stereo not given in full) | 130 |  | Not Active
CC1(C)[C@@H](O[C@@H]2O[C@H](CO)[C@@H](O)[C@H](O)[C@H]2O)CC[C@]2(C)[C@H]3C(=O)C=C4[C@@H]5C[C@@](C)(CO)CC[C@]5(C)CC[C@@]4(C)[C@]3(C)CC[C@@H]12 | 1.22 |  | Not Active
CC1(C)[C@@H](O)CC[C@]2(C)[C@H]3C(=O)C=C4[C@@H]5C[C@@](C)(C(=O)O)CC[C@]5(C)CC[C@@]4(C)[C@]3(C)CC[C@@H]12 [ENOXOLONE] | 4.04 |  | Not Active
CC1(C)[C@@H](O)CC[C@]2(C)[C@H]3C(=O)C=C4[C@@H]5C[C@@](C)(C=O)CC[C@]5(C)CC[C@@]4(C)[C@]3(C)CC[C@@H]12 | 89.6 | 47.2 | 
CC1(C)[C@@H](O)CC[C@]2(C)[C@H]3CC=C4[C@@H]5C[C@@](C)(CO)CC[C@]5(C)C[C@H](O)[C@@]4(C)[C@]3(C)[C@@H](O)C[C@@H]12 | 120 |  | Not Active
CC1(C)[C@@H](O)CC[C@]2(C)[C@H]3C(=O)C=C4[C@@H]5C[C@@](C)(CO)CC[C@]5(C)CC[C@@]4(C)[C@]3(C)CC[C@@H]12 | 56.6 | 50.3 | 
CC1(C)[C@@H](O)CC[C@]2(C)[C@H]3CC=C4[C@@H]5C[C@@](C)(CO)CC[C@]5(C)CC[C@@]4(C)[C@]3(C)CC[C@@H]12 | 102 | 48.2 | 
CC1(C)[C@@H](O)CC[C@]2(C)C3=CC=C4[C@@H]5C[C@@](C)(CO)CC[C@]5(C)C[C@H](O)[C@@]4(CO)[C@]3(C)[C@@H](O)C[C@@H]12 | 130 | 68.9 | 
CC1(C)[C@@H](O[C@@H]2O[C@H](CO)[C@@H](O)[C@H](O)[C@H]2O)CC[C@]2(C)[C@H]3C(=O)C=C4[C@@H]5C[C@@](C)(C(=O)O[C@@H]6O[C@H](CO)[C@@H](O)[C@H](O)[C@H]6O)CC[C@]5(C)CC[C@@]4(C)[C@]3(C)CC[C@@H]12 | 121 |  | Not Active
CC1(C)CC[C@]2(C(=O)O)CC[C@]3(C)C(=CC(=O)[C@@H]4[C@@]5(C)CC[C@H](O)C(C)(C)[C@@H]5CC[C@]43C)[C@@H]2C1 | 111 |  | Not Active
O=c1c(O)c(-c2ccc(O)c(O)c2)oc2cc(O)cc(O)c12 [QUERCETIN] | 106 | 4.53 | 
CC1(C)C(=O)CC[C@]2(C)[C@H]3CC=C4[C@@H]5C[C@@](C)(CO)CC[C@]5(C)CC[C@@]4(C)[C@]3(C)CC[C@@H]12 | 110 | 38.3 | 
CC1(C)[C@@H](O)CC[C@]2(C)[C@H]3C(=O)C=C4[C@@H]5C[C@@](C)(C(=O)O[C@@H]6O[C@H](CO)[C@@H](O)[C@H](O)[C@H]6O)CC[C@]5(C)CC[C@@]4(C)[C@]3(C)CC[C@@H]12 | 94.8 |  | Not Active
CC1(C)[C@@H](O)CC[C@]2(C)[C@H]3CC=C4[C@@H]5C[C@@](C)(C(=O)O)CC[C@]5(C)CC[C@@]4(CO)[C@]3(C)[C@@H](O)C[C@@H]12 | 114 |  | Not Active
CC1(C)[C@@H](O[C@@H]2O[C@H](CO)[C@@H](O)[C@H](O)[C@H]2O)CC[C@]2(C)[C@H]3C(=O)C=C4[C@@H]5C[C@@](C)(C=O)CC[C@]5(C)CC[C@@]4(C)[C@]3(C)CC[C@@H]12 | 7.33 |  | Not Active
CC1(C)[C@@H](O)CC[C@]2(C)[C@H]3[C@H](O)C=C4[C@@H]5C[C@@](C)(CO)CC[C@]5(C)C[C@H](O)[C@@]4(C)[C@]3(C)[C@@H](O)C[C@@H]12 | 112 |  | Not Active
CC1(C)[C@@H](O)CC[C@]2(C)[C@H]3CC=C4[C@@H]5[C@H](O)[C@@](C)(CO)CC[C@]5(C)C[C@H](O)[C@@]4(C)[C@]3(C)[C@@H](O)C[C@@H]12 | 125 | 0.64 | 
CC1(C)[C@@H](O)CC[C@]2(C)[C@H]3CC=C4[C@@H]5C[C@@](C)(C(=O)O)CC[C@]5(C)CC[C@@]4(C)[C@]3(C)CC[C@@H]12 | 83.4 | 25.6 | 
